In brackets after ≈: the same amount, converted by molar mass.
Key:
Format in all cases: functional
Haemophilus influenzae [1] = experiment: Antibacterial activity against Beta-lactamase negative Haemophilus influenzae with PBP3 mutation
Haemophilus influenzae [2] = experiment: Antibacterial activity against Beta-lactamase negative Haemophilus influenzae isolate after 20 to 24 hrs by broth microdilution method
Procedure, shortened: (§1)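 Broth microdilution per CLSI on clinical H. influenzae isolates genotyped by ftsI/blaTEM PCR and sequencing. Medium: Mueller-Hinton broth with HTM supplement and yeast extract (5%). Inoculum about 5 x 10^5 CFU/ml, confirmed by colony counts on chocolate agar. Incubation 35°C, 20 to 24 h, 5% CO2. MIC was the lowest concentration inhibiting growth. Amoxicillin-clavulanic acid tested at 2:1. β-lactamase status determined by nitrocefin test.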

Haemophilus influenzae [3] = experiment: Antibacterial activity against Beta-lactamase negative Haemophilus influenzae assessed as susceptible isolates after 20 to 24 hrs by broth microdilution method
Procedure, shortened: (§2)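 CLSI broth microdilution in Mueller-Hinton broth with HTM supplement and yeast extract (5%), inoculum about 5 x 10^5 CFU/ml (checked by colony counts on chocolate agar); 35°C, 20–24 h in 5% CO2. MIC = lowest concentration inhibiting growth; amoxicillin-clavulanic acid at 2:1. β-lactamase status by nitrocephin test.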

Haemophilus influenzae [4] = experiment: Antibacterial activity against Beta-lactamase negative Haemophilus influenzae isolate after 20 to 24 hrs by Etest method
Procedure, shortened: (§3)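 Etest on clinical H. influenzae isolates genotyped by ftsI/blaTEM sequencing. Overnight chocolate-agar colonies were suspended in saline to McFarland 0.5 and swabbed confluently onto 150-mm agar plates. Strips were placed radially, then plates incubated at 35°C in 5% CO2 for 20 to 24 h. MIC read where the inhibition ellipse meets the strip. Values rounded up to the next log2 step.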

Haemophilus influenzae [5] = experiment: Antibacterial activity against Beta-lactamase negative Haemophilus influenzae assessed as susceptible isolates after 20 to 24 hrs by Etest method
Procedure, shortened: (§4)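 Confluent swab of agar plates with saline suspension of overnight chocolate-agar colonies at McFarland 0.5; Etest strips placed radially; 35°C, 5% CO2, 20–24 h. MIC read where the inhibition ellipse meets the strip, rounded up to next log2 concentration. β-lactamase status by nitrocephin chromogenic cephalosporin test; genotype by ftsI/blaTEM sequencing.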

Haemophilus influenzae [6] = experiment: Antibacterial activity against Beta-lactamase positive Haemophilus influenzae isolate after 20 to 24 hrs by broth microdilution method; procedure, shortened: as §2
Haemophilus influenzae [7] = experiment: Antibacterial activity against Beta-lactamase positive Haemophilus influenzae assessed as susceptible isolates after 20 to 24 hrs by broth microdilution method; procedure, shortened: as §1
Haemophilus influenzae [8] = experiment: Antibacterial activity against Beta-lactamase positive Haemophilus influenzae isolate after 20 to 24 hrs by Etest method; procedure, shortened: as §3
Haemophilus influenzae [9] = experiment: Antibacterial activity against Beta-lactamase positive Haemophilus influenzae assessed as susceptible isolates after 20 to 24 hrs by Etest method; procedure, shortened: as §4
Haemophilus influenzae [10] = experiment: Antibacterial activity against Beta-lactamase positive Haemophilus influenzae assessed as resistant isolates after 20 to 24 hrs by Etest method; procedure, shortened: as §3
Haemophilus influenzae [11] = experiment: Antibacterial activity against Beta-lactamase negative Haemophilus influenzae isolate harboring fst1 mutant gene after 20 to 24 hrs by broth microdilution method; procedure, shortened: as §1
Haemophilus influenzae [12] = experiment: Antibacterial activity against Beta-lactamase negative Haemophilus influenzae harboring fst1 mutant gene assessed as susceptible isolates after 20 to 24 hrs by broth microdilution method; procedure, shortened: as §1
Haemophilus influenzae [13] = experiment: Antibacterial activity against Beta-lactamase negative Haemophilus influenzae harboring fst1 mutant gene assessed as resistant isolates after 20 to 24 hrs by broth microdilution method; procedure, shortened: as §1
Haemophilus influenzae [14] = experiment: Antibacterial activity against Beta-lactamase negative Haemophilus influenzae isolate harboring fst1 mutant gene after 20 to 24 hrs by Etest method; procedure, shortened: as §3
Haemophilus influenzae [15] = experiment: Antibacterial activity against Beta-lactamase negative Haemophilus influenzae harboring fst1 mutant gene assessed as susceptible isolates after 20 to 24 hrs by Etest method; procedure, shortened: as §3
Haemophilus influenzae [16] = experiment: Antibacterial activity against Beta-lactamase positive Haemophilus influenzae isolate harboring fst1 mutant gene after 20 to 24 hrs by broth microdilution method; procedure, shortened: as §1
Haemophilus influenzae [17] = experiment: Antibacterial activity against Beta-lactamase positive Haemophilus influenzae isolate harboring fst1 mutant gene after 20 to 24 hrs by Etest method; procedure, shortened: as §3
Haemophilus influenzae [18] = experiment: Antibacterial activity against Beta-lactamase negative Haemophilus influenzae isolate after 20 to 24 hrs by broth microdilution method in presence of clavulanic acid
Procedure, shortened: (§5)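 Broth microdilution per CLSI, with plates incubated in 5% CO2. Mueller-Hinton broth with HTM supplement and yeast extract (5%). Inoculum about 5 x 10^5 CFU/ml, checked by colony counts on chocolate agar. Amoxicillin-clavulanic acid at 2:1 ratio. 35°C, 20 to 24 h. MIC is the lowest concentration inhibiting growth. Isolates genotyped for ftsI/blaTEM by sequencing; β-lactamase by nitrocefin test.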

Haemophilus influenzae [19] = experiment: Antibacterial activity against Beta-lactamase negative Haemophilus influenzae isolate after 20 to 24 hrs by Etest method in presence of clavulanic acid
Procedure, shortened: (§6)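 Etest on clinical H. influenzae isolates genotyped for ftsI and blaTEM by PCR and sequencing; β-lactamase status by nitrocefin chromogenic test. Colonies from overnight chocolate agar suspended in saline to McFarland 0.5, swabbed confluently onto 150-mm agar plates, strips placed radially; 35°C, 5% CO2, 20 to 24 h. MIC read where inhibition ellipse meets strip, rounded up to next log2 concentration.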

Haemophilus influenzae [20] = experiment: Antibacterial activity against Beta-lactamase positive Haemophilus influenzae isolate after 20 to 24 hrs by broth microdilution method in presence of clavulanic acid; procedure, shortened: as §5
Haemophilus influenzae [21] = experiment: Antibacterial activity against Beta-lactamase positive Haemophilus influenzae isolate after 20 to 24 hrs by Etest method in presence of clavulanic acid; procedure, shortened: as §6
Haemophilus influenzae [22] = experiment: Antibacterial activity against Beta-lactamase negative Haemophilus influenzae isolate harboring fst1 mutant gene after 20 to 24 hrs by broth microdilution method in presence of clavulanic acid; procedure, shortened: as §5
Haemophilus influenzae [23] = experiment: Antibacterial activity against Beta-lactamase negative Haemophilus influenzae isolate harboring fst1 mutant gene after 20 to 24 hrs by Etest method in presence of clavulanic acid; procedure, shortened: as §6
Haemophilus influenzae [24] = experiment: Antibacterial activity against Beta-lactamase positive Haemophilus influenzae isolate harboring fst1 mutant gene after 20 to 24 hrs by broth microdilution method in presence of clavulanic acid; procedure, shortened: as §5
Haemophilus influenzae [25] = experiment: Antibacterial activity against Beta-lactamase positive Haemophilus influenzae isolate harboring fst1 mutant gene after 20 to 24 hrs by Etest method in presence of clavulanic acid; procedure, shortened: as §6
Haemophilus influenzae [26] = experiment: Antibacterial activity against Beta-lactamase negative ampicillin-resistant Haemophilus influenzae isolate with SSN motif mutation after 20 to 24 hrs by broth microdilution method; procedure, shortened: as §1
Haemophilus influenzae [27] = experiment: Antibacterial activity against Beta-lactamase negative ampicillin-resistant Haemophilus influenzae isolate with SSN motif mutation after 20 to 24 hrs by Etest method; procedure, shortened: as §3
Haemophilus influenzae [28] = experiment: Antibacterial activity against Beta-lactamase negative ampicillin-resistant Haemophilus influenzae isolate with SSN motif mutation after 20 to 24 hrs by disk diffusion method using <=29 mm disk
Procedure, shortened: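 Disk diffusion per CLSI on HTM base with HTM supplement and yeast extract (5%). Inoculum McFarland 0.5. Incubation 20 to 24 h at 35°C in 5% CO2. Cefixime disk 5 µg. Isolates genotyped for ftsI (SSN motif) by PCR and sequencing. Zone diameter measured.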

Haemophilus influenzae [29] = experiment: Antibacterial activity against Beta-lactamase negative Haemophilus influenzae assessed as resistant isolates after 20 to 24 hrs by broth microdilution method; procedure, shortened: as §1
Haemophilus influenzae [30] = experiment: Antibacterial activity against Beta-lactamase negative Haemophilus influenzae assessed as resistant isolates after 20 to 24 hrs by Etest method
Haemophilus influenzae [31] = experiment: Antibacterial activity against Beta-lactamase positive Haemophilus influenzae assessed as resistant isolates after 20 to 24 hrs by broth microdilution method; procedure, shortened: as §1
Haemophilus influenzae [32] = experiment: Antibacterial activity against Beta-lactamase negative Haemophilus influenzae harboring fst1 mutant gene assessed as resistant isolates after 20 to 24 hrs by Etest method; procedure, shortened: as §3
Haemophilus influenzae [33] = experiment: Antibacterial activity against Beta-lactamase positive Haemophilus influenzae harboring fst1 mutant gene assessed as susceptible isolates after 20 to 24 hrs by broth microdilution method; procedure, shortened: as §1
Haemophilus influenzae [34] = experiment: Antibacterial activity against Beta-lactamase positive Haemophilus influenzae harboring fst1 mutant gene assessed as resistant isolates after 20 to 24 hrs by broth microdilution method; procedure, shortened: as §1
Haemophilus influenzae [35] = experiment: Antibacterial activity against Beta-lactamase positive Haemophilus influenzae harboring fst1 mutant gene assessed as susceptible isolates after 20 to 24 hrs by Etest method; procedure, shortened: as §3
Haemophilus influenzae [36] = experiment: Antibacterial activity against Beta-lactamase positive Haemophilus influenzae harboring fst1 mutant gene assessed as resistant isolates after 20 to 24 hrs by Etest method; procedure, shortened: as §3

Row | Compound | MIC50 (Haemophilus influenzae [2]) | MIC90 (Haemophilus influenzae [2]) | Activity (Haemophilus influenzae [3]) | MIC50 (Haemophilus influenzae [4]) | MIC90 (Haemophilus influenzae [4]) | Activity (Haemophilus influenzae [5]) | MIC50 (Haemophilus influenzae [6]) | MIC90 (Haemophilus influenzae [6]) | Activity (Haemophilus influenzae [7]) | MIC50 (Haemophilus influenzae [8]) | MIC90 (Haemophilus influenzae [8]) | Activity (Haemophilus influenzae [9]) | Activity (Haemophilus influenzae [10]) | MIC50 (Haemophilus influenzae [11]) | MIC90 (Haemophilus influenzae [11]) | Activity (Haemophilus influenzae [12]) | Activity (Haemophilus influenzae [13]) | MIC50 (Haemophilus influenzae [14]) | MIC90 (Haemophilus influenzae [14]) | Activity (Haemophilus influenzae [15]) | also measured
1 | CC1(C)S[C@@H]2[C@H](NC(=O)[C@H](N)c3ccccc3)C(=O)N2[C@H]1C(=O)O [AMPICILLIN] | ≤ 0.25 µg/mL | 0.5 µg/mL (≈ 1.43 µM) | 100% | 0.25 µg/mL (≈ 0.715 µM) | 0.5 µg/mL (≈ 1.43 µM) | 100% | ≥ 32 µg/mL | ≥ 32 µg/mL | 0% | 4 µg/mL (≈ 11.4 µM) | 16 µg/mL (≈ 45.8 µM) | 5% | 85% | 1 µg/mL (≈ 2.86 µM) | 2 µg/mL (≈ 5.72 µM) | 76.5% | 2.9% | 1 µg/mL (≈ 2.86 µM) | 2 µg/mL (≈ 5.72 µM) | 88.2% | MIC (Haemophilus influenzae [1]): >=2 ug; MIC (Haemophilus influenzae [2]): ≤ 0.25 µg/mL; MIC (Haemophilus influenzae [16]): ≥ 32 µg/mL; MIC50 (Haemophilus influenzae [17]): 32 µg/mL (≈ 91.6 µM); MIC90 (Haemophilus influenzae [17]): 64 µg/mL (≈ 183 µM)
2 | CC1(C)S[C@@H]2[C@H](NC(=O)[C@H](N)c3ccc(O)cc3)C(=O)N2[C@H]1C(=O)O [AMOXICILLIN] | 0.5 µg/mL (≈ 1.37 µM) | 0.5 µg/mL (≈ 1.37 µM) | 100% | 0.5 µg/mL (≈ 1.37 µM) | 0.5 µg/mL (≈ 1.37 µM) | 100% | ≥ 64 µg/mL | ≥ 64 µg/mL | 0% | 4 µg/mL (≈ 10.9 µM) | 16 µg/mL (≈ 43.8 µM) | 5% | 85% | 2 µg/mL (≈ 5.47 µM) | 4 µg/mL (≈ 10.9 µM) | 20.6% | 35.3% | 1 µg/mL (≈ 2.74 µM) | 2 µg/mL (≈ 5.47 µM) | 67.6% | MIC (Haemophilus influenzae [2]): 0.5 µg/mL (≈ 1.37 µM); MIC (Haemophilus influenzae [16]): ≥ 32 µg/mL; MIC50 (Haemophilus influenzae [17]): 32 µg/mL (≈ 87.6 µM); MIC90 (Haemophilus influenzae [17]): 64 µg/mL (≈ 175 µM); MIC (Haemophilus influenzae [18]): 0.5 µg/mL; MIC (Haemophilus influenzae [19]): 0.25 µg/mL; MIC (Haemophilus influenzae [20]): 0.25 µg/mL; MIC (Haemophilus influenzae [21]): 0.25 µg/mL; MIC (Haemophilus influenzae [22]): 0.5 µg/mL; MIC (Haemophilus influenzae [23]): 0.25 µg/mL; MIC (Haemophilus influenzae [24]): 1 µg/mL; MIC (Haemophilus influenzae [25]): 0.5 µg/mL
3 | C=CC1=C(C(=O)O)N2C(=O)[C@@H](NC(=O)/C(=N\OCC(=O)O)c3csc(N)n3)[C@H]2SC1 [CEFIXIME] | – | – | – | – | – | – | – | – | – | – | – | – | – | – | – | – | – | – | – | – | MIC (Haemophilus influenzae [26]): ≥ 0.5 µg/mL; MIC (Haemophilus influenzae [27]): ≥ 0.5 µg/mL; MIC (Haemophilus influenzae [28]): ≥ 0.5 µg/mL
4 | N[C@@H](C(=O)N[C@@H]1C(=O)N2C(C(=O)O)=C(Cl)CS[C@H]12)c1ccccc1 [CEFACLOR ANHYDROUS] | 2 µg/mL (≈ 5.44 µM) | 4 µg/mL (≈ 10.9 µM) | 100% | 1 µg/mL (≈ 2.72 µM) | 2 µg/mL (≈ 5.44 µM) | 100% | 8 µg/mL (≈ 21.8 µM) | 16 µg/mL (≈ 43.5 µM) | 0% | 1 µg/mL (≈ 2.72 µM) | 2 µg/mL (≈ 5.44 µM) | 100% | 0% | 8 µg/mL (≈ 21.8 µM) | 8 µg/mL (≈ 21.8 µM) | 94.1% | 0% | 4 µg/mL (≈ 10.9 µM) | 16 µg/mL (≈ 43.5 µM) | 76.5% | Activity (Haemophilus influenzae [29]): 0%; Activity (Haemophilus influenzae [30]): 0%; Activity (Haemophilus influenzae [31]): 5%; MIC (Haemophilus influenzae [8]): 1 µg/mL (≈ 2.72 µM); Activity (Haemophilus influenzae [32]): 5.9%; MIC50 (Haemophilus influenzae [16]): 8 µg/mL (≈ 21.8 µM); MIC90 (Haemophilus influenzae [16]): 16 µg/mL (≈ 43.5 µM); Activity (Haemophilus influenzae [33]): 80%; Activity (Haemophilus influenzae [34]): 0%; MIC50 (Haemophilus influenzae [17]): 4 µg/mL (≈ 10.9 µM); MIC90 (Haemophilus influenzae [17]): 32 µg/mL (≈ 87 µM); Activity (Haemophilus influenzae [35]): 73.3%; Activity (Haemophilus influenzae [36]): 20%

From ChEMBL document CHEMBL1275445, “Low beta-lactamase-negative ampicillin-resistant Haemophilus influenzae strains are best detected by testing amoxicillin susceptibility by the broth microdilution method” (2008)
